pIC50: −log10 of the molar value. Calls of active or inactive are those of the source. The calls are words filed in the database; no cut-off is given here.
How the values were obtained:
[1] = Cytotoxicity against human CRL2813 cells after 5 days by SRB assay; assay type: functional, cell-based; conditions: CRL2813, 120 h
Procedure, shortened: (§1)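 CRL-2813 melanoma or NIH/3T3 fibroblasts seeded in 96-well plates, exposed 5 days to 0.5–20 μM compound; fixed in cold 10% TCA, bound sulforhodamine B measured. % growth = 100×(T−T0)/(C−T0). IC50 derived; triplicate, three independent experiments.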

[2] = target: Eukaryotic translation initiation factor 2-alpha kinase 1 (Homo sapiens) (UniProt Q9BQI3); assay: Activation of HRI in human CRL-2813-pBISA-DL(ATF-4) reporter cells assessed as concentration required to obtain F-luciferase expression/R-luciferase expression ratio 3
Sequence of Eukaryotic translation initiation factor 2-alpha kinase 1 (Homo sapiens) (Q9BQI3 whole entry): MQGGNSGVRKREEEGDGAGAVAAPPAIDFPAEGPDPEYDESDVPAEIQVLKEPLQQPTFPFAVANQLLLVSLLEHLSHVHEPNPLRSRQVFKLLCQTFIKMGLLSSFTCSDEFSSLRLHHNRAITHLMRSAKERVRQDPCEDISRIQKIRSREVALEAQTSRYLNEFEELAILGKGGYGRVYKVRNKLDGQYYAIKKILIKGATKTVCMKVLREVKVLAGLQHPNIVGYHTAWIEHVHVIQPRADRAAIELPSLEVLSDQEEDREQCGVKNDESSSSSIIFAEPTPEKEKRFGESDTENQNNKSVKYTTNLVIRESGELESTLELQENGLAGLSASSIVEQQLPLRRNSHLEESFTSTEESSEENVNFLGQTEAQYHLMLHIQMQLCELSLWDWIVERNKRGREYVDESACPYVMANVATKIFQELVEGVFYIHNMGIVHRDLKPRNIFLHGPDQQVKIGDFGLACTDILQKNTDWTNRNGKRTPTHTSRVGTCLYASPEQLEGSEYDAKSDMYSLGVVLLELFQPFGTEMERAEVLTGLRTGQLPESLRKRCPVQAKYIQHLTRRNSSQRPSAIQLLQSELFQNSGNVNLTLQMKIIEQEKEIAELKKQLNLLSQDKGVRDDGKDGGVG
Procedure, shortened: (§2)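 Stably transfected CRL-2813-pBISA-DL(ATF-4) reporter cells treated with compounds in dose-response; firefly and renilla luciferases read by dual glow luciferase kit. Activity = firefly/renilla (F/R) ratio normalized to DMSO-treated wells (set at 1). Triplicate points fitted to logistic sigmoidal model by nonlinear least squares; C3X = concentration giving F/R = 3, Emax = maximal F/R.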

[3] = target: Eukaryotic translation initiation factor 2-alpha kinase 1 (Homo sapiens) (UniProt Q9BQI3); assay: Activation of HRI in human CRL-2813-pBISA-DL(ATF-4) reporter cells assessed as reduction of ternary complex at 30 uM by dual-luciferase reporter gene assay relative to control; procedure, shortened: as §2
[4] = target: Eukaryotic translation initiation factor 2-alpha kinase 1 (Homo sapiens) (UniProt Q9BQI3); assay: Activation of HRI in human CRL2813 cells assessed as increase in CHOP mRNA expression at 7.5 to 15 uM after 6 hrs by RT-PCR analysis; assay type: cell-based
Procedure, shortened: (§3)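 CRL-2813 cells incubated with 7.5 or 15 μM compound for 6 h; CHOP and cyclin D1 mRNA measured by real-time PCR. Each run in triplicate, mean of three independent experiments ±S.E.M.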

[5] = target: Eukaryotic translation initiation factor 2-alpha kinase 1 (Homo sapiens) (UniProt Q9BQI3); assay: Activation of HRI in human CRL2813 cells assessed as increase in CHOP protein expression at 10 uM after 6 hrs by Western blotting analysis; assay type: cell-based
Procedure, shortened: (§4)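 CRL-2813 melanoma cells grown in serum-containing medium without antibiotics to 70% confluence, treated 6 h (10 μM for CHOP/cyclin D1), lysed in M-PER on ice 30 min, protein by BCA. Equal protein on SDS-PAGE, probed with anti-pS51-eIF2α rabbit mAb, anti-total eIF2α mouse mAb, anti-CHOP, anti-cyclin D1, anti-actin. Three independent experiments.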

[6] = target: Eukaryotic translation initiation factor 2-alpha kinase 1 (Homo sapiens) (UniProt Q9BQI3); assay: Activation of HRI in human CRL2813 cells assessed as reduction in cyclin D1 mRNA expression at 7.5 to 15 uM after 6 hrs by RT-PCR analysis; assay type: cell-based; procedure, shortened: as §3
[7] = target: Eukaryotic translation initiation factor 2-alpha kinase 1 (Homo sapiens) (UniProt Q9BQI3); assay: Activation of HRI in human CRL2813 cells assessed as reduction in cyclin D1 protein expression at 10 uM after 6 hrs by Western blotting analysis; assay type: cell-based; procedure, shortened: as §4
[8] = target: Eukaryotic translation initiation factor 2-alpha kinase 1 (Homo sapiens) (UniProt Q9BQI3); assay: Activation of HRI in human CRL2813 cells assessed as eIF2alpha phosphorylation after 6 hrs by Western blotting analysis; assay type: cell-based; procedure, shortened: as §4
[9] = target: Eukaryotic translation initiation factor 2-alpha kinase 1 (Homo sapiens) (UniProt Q9BQI3); assay: Activation of HRI in human CRL-2813-pBISA-DL(ATF-4) reporter cells assessed as eIF2alpha phosphorylation after 8 to 32 hrs by dual-luciferase reporter gene assay
Procedure, shortened: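 Reporter CRL-2813-pBISA-DL(ATF-4) cells incubated with compounds for 8, 16 or 32 h. Firefly/renilla luciferase ratio measured by dual luciferase assay and normalized to vehicle-treated cells.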

NIH3T3 = assay: Cytotoxicity against mouse NIH/3T3 cells after 5 days by SRB assay; assay type: cell-based; conditions: NIH3T3, 120 h; procedure, shortened: as §1
[10] = Antiproliferative activity against human CRL2813 cells after 3 days by SRB assay in presence of HRI-targeting siRNA; assay type: functional, cell-based; conditions: CRL2813, 72 h
Procedure, shortened: (§5)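 CRL-2813 cells transiently transfected (Lipofectamine 2000) with HRI-targeting or non-targeting siRNA, then treated with compound dose range; proliferation by SRB after 3 days. IC50 calculated per siRNA condition; ratio is HRI-siRNA over non-targeting IC50. Triplicate, three independent experiments; mean±S.E.M.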

[11] = Antiproliferative activity against human CRL2813 cells after 3 days by SRB assay in presence of non-targeting siRNA; assay type: functional, cell-based; conditions: CRL2813, 72 h; procedure, shortened: as §5
[12] = Selectivity ratio of IC50 for mouse NIH/3T3 cells to IC50 for human CRL2813 cells; assay type: ADME, cell-based; conditions: NIH/3T3 cells and CRL2813 cells, read-out: Ratio IC50

| SMILES | Activity [2] [µM] | Ratio [3] | pIC50 [1] | other results |
| --- | --- | --- | --- | --- |
| O=C(Nc1cccc(Cl)c1)N[C@H]1CC[C@H](Oc2ccc(F)cc2)CC1 | 6.4 | 8.76 | 5.23 |  |
| O=C(Nc1ccccc1F)N[C@H]1CC[C@H](Oc2ccc(F)cc2)CC1 |  | 2.1 | 4.76 |  |
| O=C(Nc1cccc(C(F)(F)F)c1)N[C@H]1CCC[C@H](Oc2ccc(C(F)(F)F)cc2)C1 (relative stereo) | 2.7 | 4.52 | 5.42 |  |
| O=C(Nc1ccccc1Br)N[C@H]1CC[C@H](Oc2ccc(F)cc2)CC1 | 16.4 | 5.23 | 5.11 |  |
| O=C(Nc1ccccc1C(F)(F)F)N[C@H]1CC[C@H](Oc2ccc(F)cc2)CC1 |  | 1.56 | < 4.70 | Activity [4]: Active; Activity [5]: Active; Activity [6]: Active; Activity [7]: Active; Activity [8]: Active |
| O=C(Nc1cccc(C(=O)O)c1)N[C@H]1CC[C@H](Oc2ccc(F)cc2)CC1 |  | 0.88 | < 4.70 |  |
| CSc1ccccc1NC(=O)N[C@H]1CC[C@H](Oc2ccc(F)cc2)CC1 |  | 0.92 | < 4.70 |  |
| Cc1cccc(NC(=O)N[C@H]2CC[C@H](Oc3ccc(F)cc3)CC2)c1 | 24.1 | 4.73 | 4.84 |  |
| O=C(Nc1cccc(C(F)(F)F)c1)NC1CCCCC1 |  | 1.87 | 4.88 |  |
| O=C(Nc1cccc(C(F)(F)F)c1)N[C@H]1CC[C@H](Oc2ccc(C(F)(F)F)cc2)CC1 | 0.3 | 25.1 | 6.34 | pIC50 (NIH3T3): 5.47; pIC50 [10]: 5.30; pIC50 [11]: 6.18; selectivity ratio [12]: 7.4 |
| O=C(Nc1cccc(C(F)(F)F)c1)N[C@H]1CC[C@H](Oc2ccccc2C(F)(F)F)CC1 | 1.2 | 15.7 | 5.85 |  |
| O=C(Nc1cccc(C(F)(F)F)c1)N[C@H]1CC[C@H](Oc2cccc(C(F)(F)F)c2)CC1 | 1.1 | 26 | 5.89 | pIC50 (NIH3T3): 5.48; pIC50 [10]: 5.31; pIC50 [11]: 5.98; selectivity ratio [12]: 2.5 |
| O=C(Nc1cccc(I)c1)N[C@H]1CC[C@H](Oc2ccc(F)cc2)CC1 | 5.6 | 7.63 | 5.28 |  |
| O=C(Nc1ccccc1C(=O)O)N[C@H]1CC[C@@H](Oc2ccc(F)cc2)CC1 |  | 1.2 | < 4.70 |  |
| CSc1cccc(NC(=O)N[C@H]2CC[C@H](Oc3ccc(F)cc3)CC2)c1 | 12.2 | 6.67 | 4.95 |  |
| O=C(Nc1ccc(I)cc1)N[C@H]1CC[C@H](Oc2ccc(F)cc2)CC1 | 6.3 | 3.77 | 4.99 |  |
| O=C(Nc1ccccc1[N+](=O)[O-])N[C@H]1CC[C@H](Oc2ccc(F)cc2)CC1 |  | 2.23 | 5.46 |  |
| COC(=O)c1ccccc1NC(=O)N[C@H]1CC[C@@H](Oc2ccc(F)cc2)CC1 | 26.2 | 3.79 | 4.84 |  |
| O=C(Nc1ccccc1)N[C@H]1CC[C@H](Oc2ccc(F)cc2)CC1 |  | 1.65 | 4.70 |  |
| Cc1ccccc1NC(=O)N[C@H]1CC[C@H](Oc2ccc(F)cc2)CC1 |  | 0.98 | < 4.70 |  |
| O=C(Nc1cccc(C(F)(F)F)c1)N[C@H]1CC[C@H](Oc2ccc(OC(F)(F)F)cc2)CC1 | 1.5 | 14.4 | 6.16 | pIC50 (NIH3T3): 5.47; pIC50 [10]: 5.31; pIC50 [11]: 6.07; selectivity ratio [12]: 4.9 |

Second part, led by results:

| Activity [2] [µM] | Ratio [3] | SMILES | pIC50 [1] | other results |
| --- | --- | --- | --- | --- |
| 18.5 | 3.25 | O=C(Nc1ccccc1I)N[C@H]1CC[C@H](Oc2ccc(F)cc2)CC1 | < 4.70 |  |
|  | 1.07 | CSc1ccc(NC(=O)N[C@H]2CC[C@H](Oc3ccc(F)cc3)CC2)cc1 | < 4.70 |  |
|  | 1.65 | O=C(Nc1ccc(Cl)cc1)N[C@H]1CC[C@H](Oc2ccc(F)cc2)CC1 | < 4.70 |  |
| 13.5 | 6.54 | O=C(Nc1cccc(F)c1)N[C@H]1CC[C@H](Oc2ccc(F)cc2)CC1 | 5.08 | Activity [4]: Active; Activity [5]: Active; Activity [6]: Active; Activity [7]: Active; Activity [8]: Active |
|  | 0.98 | O=C(Nc1ccc(F)cc1)N[C@H]1CC[C@H](Oc2ccc(F)cc2)CC1 | 4.70 |  |
| 4.4 | 9.58 | O=C(Nc1cccc(C(F)(F)F)c1)N[C@H]1CC[C@H](OCc2ccc(F)cc2)CC1 | 5.58 | Activity [9]: Active |
|  | 1.41 | O=C(Nc1ccccc1OC(F)(F)F)N[C@H]1CC[C@H](Oc2ccc(F)cc2)CC1 | < 4.70 |  |
|  | 0.83 | COc1ccc(NC(=O)N[C@H]2CC[C@H](Oc3ccc(F)cc3)CC2)cc1 | < 4.70 |  |
| 26 | 3.81 | COc1cccc(NC(=O)N[C@H]2CC[C@H](Oc3ccc(F)cc3)CC2)c1 | 4.85 |  |
| 21.2 | 3.49 | O=C(Nc1ccc(C(=O)O)cc1)N[C@H]1CC[C@H](Oc2ccc(F)cc2)CC1 | 4.94 |  |
| 5.7 | 9.52 | O=C(Nc1cccc(Br)c1)N[C@H]1CC[C@H](Oc2ccc(F)cc2)CC1 | 5.21 |  |
| 12.8 | 3.97 | COC(=O)c1ccc(NC(=O)N[C@H]2CC[C@H](Oc3ccc(F)cc3)CC2)cc1 | 4.94 |  |
| 11.4 | 7.47 | O=C(Nc1cccc([N+](=O)[O-])c1)N[C@H]1CC[C@H](Oc2ccc(F)cc2)CC1 | 5.17 |  |
| 1.6 | 6.73 | O=C(Nc1cccc(C(F)(F)F)c1)N[C@H]1CC[C@H](Oc2ccc(Cl)cc2)CC1 | 5.70 |  |
|  | 0.89 | O=C(Nc1cccc(C(F)(F)F)c1)N[C@H]1CC[C@H](O)CC1 | < 4.70 |  |
| 1.7 | 5.89 | O=C(Nc1cccc(C(F)(F)F)c1)N[C@H]1CCCC[C@@H]1Oc1ccc(C(F)(F)F)cc1 (relative stereo) | 5.51 | Activity [9]: Active |
|  | 1.51 | COc1ccccc1NC(=O)N[C@H]1CC[C@H](Oc2ccc(F)cc2)CC1 | < 4.70 |  |
| 17.1 | 6.83 | COC(=O)c1cccc(NC(=O)N[C@H]2CC[C@H](Oc3ccc(F)cc3)CC2)c1 | 5.04 |  |
| 18.5 | 5.37 | O=C(Nc1ccccc1Cl)N[C@H]1CC[C@H](Oc2ccc(F)cc2)CC1 | 5.04 |  |
|  | 1.29 | O=C(Nc1ccc(Br)cc1)N[C@H]1CC[C@H](Oc2ccc(F)cc2)CC1 | < 4.70 |  |
|  | 1.05 | Cc1ccc(NC(=O)N[C@H]2CC[C@H](Oc3ccc(F)cc3)CC2)cc1 | < 4.70 |  |
